# High-throughput results from PubChem BioAssay.
# GSTO1 inh: inhibitors of recombinant GSTO1, primary screen, counter-screen for RBBP9 inhibitor project, biochemical, fluorescence polarization | Glutathione S-transferase omega-1 (Homo sapiens), P78417 | activity-based probe fluorescence polarization | inhibition, % at 5.96 µM | 1.1% of 300,000 active;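 active means inhibition above the campaign mean inhibition plus 3 SD, cut at about 35% in these data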;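 further: 0% = GSTO1-1 with DMSO and 100% = wells lacking GSTO1-1 enzyme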
# Target sequence (P78417 whole entry, looked up): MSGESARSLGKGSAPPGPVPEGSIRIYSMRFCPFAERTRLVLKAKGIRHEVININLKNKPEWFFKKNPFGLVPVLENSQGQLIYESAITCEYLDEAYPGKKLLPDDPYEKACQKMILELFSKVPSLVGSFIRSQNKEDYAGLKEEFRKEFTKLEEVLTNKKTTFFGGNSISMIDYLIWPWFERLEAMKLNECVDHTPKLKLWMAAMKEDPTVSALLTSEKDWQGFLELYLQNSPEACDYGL
# Fh CTSL1 inh: Fasciola hepatica cathepsin L1 inhibitors, primary screen, counter-screen for PFM18AAP inhibitor project, biochemical, QFRET, fluorogenic peptide substrate; recombinant F. hepatica cathepsin L1, Z-Leu-Arg-MCA fluorescence; inhibition, % at 5.96 µM; 0.49% of 300,000 active;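 active means inhibition above the mean of all tested compounds plus 3 SD, set per screening campaign, cut at about 17% in these data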;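 further: 0% = plate median of test compound wells and 100% = 1 µM Z-Phe-Ala-diazomethylketone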
# UCH37 inh: inhibitors of human UCH37 deubiquitinase, primary screen, biochemical, Ub-AMC cleavage, fluorescence; Ubiquitin carboxyl-terminal hydrolase isozyme L5 (Homo sapiens), Q9Y5K5; 0.33% of 330,000 active; inhibition, % (no concentration beside the values); AID 588478, 2011; purified proteasome/UCH37;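 active means mean inhibition over replicate wells above about 20%, limit read from the data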;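 further: 0% = compound-free wells with enzyme and 100% = wells lacking proteasome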
# Target sequence (Q9Y5K5 whole entry, looked up): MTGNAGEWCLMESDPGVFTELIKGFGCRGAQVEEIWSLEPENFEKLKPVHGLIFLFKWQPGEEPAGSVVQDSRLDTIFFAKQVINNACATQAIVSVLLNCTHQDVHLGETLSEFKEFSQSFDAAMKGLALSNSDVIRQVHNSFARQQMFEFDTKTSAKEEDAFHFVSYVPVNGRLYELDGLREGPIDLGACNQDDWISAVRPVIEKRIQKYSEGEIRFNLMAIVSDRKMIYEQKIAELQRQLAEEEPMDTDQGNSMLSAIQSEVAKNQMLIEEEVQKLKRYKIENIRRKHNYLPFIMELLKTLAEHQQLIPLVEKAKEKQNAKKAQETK
#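 assay system = human UCH37 enzyme supplied as purified proteasome complex | amount = proteasome at 0.15 nM in the dispensed enzyme solution | schedule = 30 min compound-proteasome preincubation then 25 min substrate reaction, room temperature | measured by = fluorescence, ex 355 nm, em 460 nm | benchmarks = no-proteasome wells (full inhibition) and compound-free wells (no inhibition)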
# PAD4 FP inh: human PAD4 inhibitors, primary screen, biochemical, fluorescence polarization, 1536-well format; Protein-arginine deiminase type-4 (Homo sapiens), Q9UM07; recombinant PAD4, RCA probe fluorescence polarization; inhibition, % at 6.36 µM; 0.41% of 330,000 active;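 active means percent inhibition above a cutoff equal to the mean of all tested compounds plus 3 SD, cut at about 15% in these data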;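 further: 0% = PAD4 with RCA probe and DMSO and 100% = probe without PAD4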
# TDP2 absorb: human TDP2 enzyme inhibitors, primary screen, biochemical, epi absorbance, recombinant enzyme | Tyrosyl-DNA phosphodiesterase 2 (Homo sapiens), O95551 | T5PNP hydrolysis, p-nitrophenol absorbance 415 nm | inhibition, % at 12.8 µM | 0.34% of 370,000 active;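 active means inhibition above the mean of all tested compounds plus 3 SD, set per campaign, cut at about 25% in these data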;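 further: 0% = DMSO with enzyme and 100% = buffer with substrate but no TDP2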
#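 System – recombinant human TDP2 · Amount – 120 nM TDP2 per well · Buffer or medium – Mg2+-containing Tris-HCl buffer, pH 7.5 · Reagent – T5PNP substrate, 5 mM · Dosing – 12.8 µM single point, 1% DMSO · Incubation – 2 h at 37 °C · Measured by – epi absorbance · Read-out basis – percent inhibition · Benchmarks – high control without enzyme, low control DMSO plus TDP2 · Repeats – singlicate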
# HKDC1 inhibitor: HKDC1 hexokinase inhibitors, primary screen, biochemical, fluorescence, uHTS | Q2TB90 | AID 493160, 2011 | inhibition, % at 20 µM | 0.16% of 340,000 active | recombinant HKDC1, G6PDH/diaphorase resazurin coupled fluorescence;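 active means inhibition above about 35% when tested at 20 µM, limit read from the data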;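 further: plate controls were DMSO wells with enzyme for no effect and DMSO wells lacking enzyme for full effect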
#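 test system = in-house recombinant HK5 (HKDC1) enzyme | amount = HKDC1 at 5 µg/mL | control set = DMSO-enzyme wells negative, buffer-substituted wells positive | compound = one dose of 20 µM, 1% DMSO | schedule = reaction time 90 min, room temperature, protected from light | technique = resorufin fluorescence at 613 nm | reagent = glucose with 1 mM ATP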
# GSTO1 confirm: GSTO1 inhibitor hit confirmation, counter-screen for RBBP9 inhibitor project, biochemical, fluorescence polarization, triplicate | shares compounds with GSTO1 inh | recombinant GSTO1, probe fluorescence polarization | inhibition, % at 5.96 µM | 54% of 2,400 active;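 active means inhibition above the primary screen's cutoff, its mean inhibition plus 3 SD, cut at about 35% in these data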;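 further: loss of polarization as inhibitors block binding of rhodamine sulfonate ester activity probe; 0% = GSTO1 with DMSO and 100% = wells lacking GSTO1 enzyme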
# GSTO1 recomb ABPP: inhibitors of purified human GSTO1, late-stage follow-up, biochemical, gel ABPP, SE-Rh probe, percent inhibition; shares compounds with GSTO1 inh; recombinant GSTO1, gel ABPP SE-Rh probe fluorescence; inhibition, % at 1 µM; 30% of 130 active;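 active means inhibition of the enzyme GSTO1 above about 75%, limit read from the data; inactive means inhibition below that limit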
# An asterisk follows results filed as active; . = no result given; ! = a repeat was not active. In the library only some 1.6% were active in any assay of this set; here they are far more common.
SMILES,GSTO1 inh,Fh CTSL1 inh,UCH37 inh,PAD4 FP inh,TDP2 absorb,HKDC1 inhibitor,GSTO1 confirm,others
COc1ccc(N(C(=O)CCl)C(C(=O)NCCc2ccccc2)c2cccs2)cc1 (centres undefined),93.3*,4.9,-0.1,14.4,-3.1,22.4,97.6*,GSTO1 recomb ABPP=94.0*
CCOc1ccccc1N1CCN(C2=C(NS(=O)(=O)c3cccs3)C(=O)c3ccccc3C2=O)CC1,62.5*,-3.4,1.7,-3.1,5.4,15.6,12.8,
CCOC(=O)c1c(C)[nH]c(C)c1C(=O)COC(=O)c1ccc([N+](=O)[O-])s1,.,.,8.8,-5.1,17.6,9.3,.,
CC(=O)Nc1ccc(C(C)=NNC(=O)c2ccccc2Cl)cc1,.,.,5.0,.,.,.,.,
N#C/C(=C(/O)CSc1ccccn1)c1nc2ccccc2s1,19.9,11.4,16.2,-44.1,-5.4,-2.6,.,
COC(=O)C1Cc2ccccc2CN1C(=O)CCl (centres undefined),89.6*,47.7*,3.0,-4.5,5.9,-1.7,99.0*,
Cc1ccc[n+](-c2nc3ccccc3nc2C(=C=[N-])C#N)c1,62.5*,1.6,5.1,-20.2,1.6,2.9,35.7*!,
S=c1[nH]nc(-c2cc(-c3ccccc3)n[nH]2)n1N=Cc1ccc(Br)s1,.,.,5.3,.,.,.,.,
COc1ccc(CCn2c(NN)nc3c2c(=O)[nH]c(=O)n3C)cc1,41.5*,13.5,.,-3.9,2.0,3.2,7.8,
COc1ccc(N(CC(=O)NN=Cc2ccc3c(c2)OCO3)S(=O)(=O)c2ccccc2)cc1,.,.,5.6,.,.,.,.,
O=c1cc(-c2ccc(O)c(O)c2)oc2cc(O)cc(O)c12,50.1*,-3.2,1.1,1.3,-5.7,6.8,46.8*,
COc1ccc(NC(=S)NC(NC(=O)c2ccccc2Cl)C(Cl)(Cl)Cl)c([N+](=O)[O-])c1 (centres undefined),-12.1,0.1,4.6,-2.7,-11.1,-0.6,.,
Nc1nnc(CC(=O)N/N=C/c2cc([N+](=O)[O-])cc(Br)c2O)s1,41.0*,2.3,.,-4.5,-9.1,-1.1,71.0*,
COc1cc(/C=C2\SC(=S)N(NC(=O)c3cccnc3)C2=O)ccc1O,-155.1,9.4,14.1,-31.8,-12.7,-1.8,.,
O=c1c2c([N+](=O)[O-])cc([N+](=O)[O-])cc2sn1Cc1ccccc1,-3.4,0.3,.,0.9,9.2,2.9,.,
Oc1ccccc1Oc1ncc(Br)c(Cl)n1,48.8*,7.7,0.7,-0.6,24.4,-1.5,3.9,
CC(=NOCc1ccc(C#N)cc1)c1ccccc1,.,.,-0.3,.,.,.,.,
CC1(C)CC(=O)C(N=Nc2cc(C(F)(F)F)ccc2Cl)=C(O)C1,4.3,3.3,7.8,1.0,1.8,-5.7,.,
CCN(C(=O)Cn1cc(C(=O)C(=O)N2CCOCC2)c2ccccc21)c1ccccc1,67.1*,-2.0,4.8,4.2,-7.4,-1.7,2.0,
Cc1ccc(S(=O)(=O)/N=C2/C=C(Sc3ncn[nH]3)C(=O)c3ccccc32)c(C)c1,91.2*,102.8*,.,15.5*,.,.,92.7*,
CN(C)C(=O)c1cccc(-c2cnc3c(NC=O)cc(-c4ccccc4Cl)cn23)c1,.,.,.,.,-9.6,.,.,
O=C(C=NO)NCCN1CCCCC1,.,.,0.0,.,.,.,.,
C=C(C)c1cccc(C(C)(C)NC(=O)Nc2ncccn2)c1,38.7*,4.7,0.9,-2.3,-30.7,-3.0,21.1,
CC(=NNC(=O)c1cccs1)c1ccc(NC(=O)COc2ccc(Cl)cc2Cl)cc1,.,.,-19.7,.,.,.,.,
c1ccc(CCCOCCC2CO2)cc1 (centres undefined),95.7*,-6.9,.,1.3,.,.,93.7*,GSTO1 recomb ABPP=60.0
SMILES,GSTO1 inh,Fh CTSL1 inh,UCH37 inh,PAD4 FP inh,TDP2 absorb,HKDC1 inhibitor,GSTO1 confirm,others
Cc1ccc(-c2nn(-c3ccccc3)cc2C=NNC(=O)c2ccncc2)o1,.,.,-110.3,.,.,.,.,
CCOC(=O)Cc1csc(NN=Cc2ccc(C(F)(F)F)cc2)n1,.,.,0.3,.,.,.,.,
CC(C)C(=O)Nc1ccc(C(=O)NNC(=S)NC(=O)c2ccco2)cc1,45.5*,3.6,8.9,2.1,-16.7,0.5,7.9,
CSc1nncc(/C(C)=N\Nc2cccc(C)c2)n1,22.6,2.0,.,-4.0,-14.4,-1.7,.,
COc1ccccc1N1CCN(C(=O)c2cn(Cc3ccccc3)nc2-c2cccnc2)CC1,.,.,1.7,-1.6,0.0,-6.1,.,
O=C(Nc1nc(-c2ccco2)c(-c2ccco2)s1)c1cnccn1,44.7*,5.9,.,-10.1,2.6,5.2,10.1,
COc1ccc(CCNC(=O)c2cc(CC(C)C)on2)cc1OC,-1.8,1.3,4.3,2.2,7.6,0.2,.,
CCCCCCCN(C(=O)CCl)c1cccc(C)c1,97.1*,1.3,-1.0,2.3,1.5,8.8,95.7*,GSTO1 recomb ABPP=73.0
Oc1ccc(C=NN2CCN(C3c4ccccc4-c4ccccc43)CC2)cc1O,.,.,2.8,.,.,.,.,
NC(=O)C1(C(N)=O)OC1c1ccc(Cl)c(Cl)c1 (centres undefined),65.5*,-1.8,6.6,-1.9,-6.4,-8.8,76.9*,GSTO1 recomb ABPP=30.0
O=C(NCc1ccc2[nH]c3c(c2c1)CCCC3)N1CCOCC1,49.2*,3.2,.,-17.0,.,.,59.4*,
CC1C2CC(CC2=NNC(=O)c2cccs2)C1(C)C (centres undefined),.,.,0.6,.,.,.,.,
COc1ccc(NC(=S)NC(NC(=O)CCl)C(Cl)(Cl)Cl)c([N+](=O)[O-])c1 (centres undefined),91.7*,7.7,12.6,-3.8,.,19.4,96.8*,
COc1ccc(C=NNC(=O)c2cccc(O)c2)cc1Cn1nc(C)c([N+](=O)[O-])c1C,.,.,6.2,.,.,.,.,
CC(Cc1ccccc1)=NNC(=O)CNC(=O)c1ccc(Cl)cc1Cl,.,.,4.2,.,.,.,.,
CC1=C(C)/C(=N/OC(=O)c2cccc([N+](=O)[O-])c2)C=CC1=O,47.2*,17.4*,.,-2.0,.,8.5,-0.2,
CC(=O)N1CCc2[nH]c3ccc(C)cc3c2C1,53.8*,51.2*,.,7.0,7.2,-0.3,2.3,
COc1ccc(-c2nn(-c3ccccc3)cc2C=O)cc1[N+](=O)[O-],2.3,1.7,4.1,-1.1,0.2,3.0,.,
Clc1ccccc1C=Nc1cc(-c2ccccc2)nn1-c1ccccc1,.,.,5.9,.,.,.,.,
